Source: ChEMBL document CHEMBL1144895, “Synthesis and anticonvulsant activity of novel bicyclic acidic amino acids” (J Med Chem, 2003)
Each block holds one compound with its values, some of them ahead of it.

Legend:
[1] = tested on: Mus musculus; assay: In vivo anticonvulsant activity determined as ip dose that blocked clonic seizures induced in DBA/2 mice by audiogenic stimuli; assay type: functional
How it was run: (§1)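 Male DBA/2 mice (6–12 g, 22–26 days old) given drug or vehicle ip (DMSO, pH 7.3–7.7 with phosphate buffer). After 45 min, a 110 dB sound for 60 s or until clonus; seizures scored (wild running, clonic, tonic, respiratory arrest).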

[2] = target: T1, Metabotropic glutamate receptor 5 (Rattus norvegicus, UniProt P31424); assay: Inhibitory constant against cloned rat Metabotropic glutamate receptor 5 expressed in Chinese Hamster Ovary (CHO) cells; assay type: cell-based
How it was run: (§2)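 Cloned rat mGluR1α, mGluR2, mGluR4a or mGluR5a stably expressed in CHO cell lines; cells maintained and tested by a previously described procedure.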

[3] = target: Metabotropic glutamate receptor 2 (Rattus norvegicus, UniProt P31421); assay: Activity tested at cloned rat mGluR2 receptor expressed in Chinese Hamster Ovary (CHO) cells; assay type: functional, cell-based
How it was run: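 Rat mGluR2 stably expressed in CHO cells, with cells maintained and tested as described in an earlier report. Agonism was assessed directly. Antagonism was assessed against a response to 30 μM Glu, with test compound at 1 mM.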

[4] = tested on: Mus musculus; assay: In vivo anticonvulsant activity determined as ip dose that blocked tonic seizures induced in DBA/2 mice by audiogenic stimuli; assay type: functional; how it was run: as §1
[5] = target: T2, Glutamate receptor ionotropic, AMPA (Rattus norvegicus, UniProt P19490+P19491+P19492+P19493); assay: Binding affinity of compound was determined against Ionotropic glutamate receptor AMPA receptor, using radioligand [3H]- AMPA; assay type: protein-complex assay
[6] = species on record: Rattus norvegicus; assay: Antagonist activity tested in rat cortical slice model; assay type: functional
How it was run: (§3)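 Rat cortical slice model; compounds tested up to 1000 μM both as agonists and as antagonists. Antagonism measured against responses to NMDA (10 μM), AMPA (5 μM) or KA (5 μM), agonist applied for a further 90 s.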

[7] = target: T3, Metabotropic glutamate receptor 4 (Rattus norvegicus, UniProt P31423); assay: Inhibitory constant against cloned rat Metabotropic glutamate receptor 4 expressed in Chinese Hamster Ovary (CHO) cells; assay type: cell-based; how it was run: as §2
[8] = target: Glutamate receptor ionotropic, kainate; assay: In vitro binding affinity for rat cortical membrane KA receptor determined using [3H]KA as radioligand
[9] = tested on: Mus musculus; assay: In vivo anticonvulsant activity determined as ip dose that blocked 3,5-DHPG induced tonic seizures induced in DBA/2 mice; assay type: functional
How it was run: (§4)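 DBA/2 mice (n = 10 per group) given agent ip at 10–100 μmol/kg 15 min before icv DHPG (1.5 μmol); seizure-related activity observed for 90 min.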

[10] = target: Metabotropic glutamate receptor 1 (Rattus norvegicus, UniProt P23385); assay: Inhibitory constant against cloned rat Metabotropic glutamate receptor 1 expressed in Chinese Hamster Ovary (CHO) cells; assay type: cell-based; how it was run: as §2
[11] = species on record: Rattus norvegicus; assay: Agonist activity tested in rat cortical slice model; assay type: functional; how it was run: as §3
[12] = tested on: Mus musculus; assay: In vivo anticonvulsant activity determined as ip dose that blocked NMDA-induced tonic seizures induced in DBA/2 mice; assay type: functional
[13] = target: T3, Metabotropic glutamate receptor 4; assay: Activity tested at cloned rat Metabotropic glutamate receptor 4 expressed in Chinese Hamster Ovary (CHO) cells; assay type: functional, cell-based; how it was run: as §2
[14] = target: Glutamate NMDA receptor; assay: In vitro binding affinity for rat cortical membrane N-methyl-D-aspartate glutamate receptor determined using [3H]CPP as radioligand
[15] = tested on: Mus musculus; assay: In vivo anticonvulsant activity determined as ip dose that blocked tonic seizures induced by audiogenic stimuli in DBA/2 mice after pretreatment with D-serine; assay type: functional
How it was run: (§5)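 DBA/2 mice pretreated with D-serine (300 nmol/mouse, icv) 30 min […], then tested for audiogenic seizures (110 dB sound, clonic/tonic phases scored).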

[16] = tested on: Mus musculus; assay: In vivo anticonvulsant activity determined as ip dose that blocked clonic seizures induced by audiogenic stimuli in DBA/2 mice after pretreatment with D-serine; assay type: functional; how it was run: as §5
[17] = tested on: Mus musculus; assay: In vivo anticonvulsant activity determined as potency that blocked clonic seizures induced by audiogenic stimuli in DBA/2 mice after pretreatment with D-serine; assay type: functional; how it was run: as §5
[18] = tested on: Mus musculus; assay: In vivo anticonvulsant activity determined as potency that blocked NMDA-induced tonic seizures induced in DBA/2 mice; assay type: functional
[19] = tested on: Mus musculus; assay: In vivo anticonvulsant activity determined as potency that blocked tonic seizures induced in DBA/2 mice by audiogenic stimuli; assay type: functional
[20] = tested on: Mus musculus; assay: In vivo anticonvulsant activity determined as potency that blocked NMDA-induced clonic seizures induced in DBA/2 mice; assay type: functional
[21] = tested on: Mus musculus; assay: In vivo anticonvulsant activity determined as potency that blocked tonic seizures induced by audiogenic stimuli in DBA/2 mice after pretreatment with D-serine; assay type: functional; how it was run: as §5
[22] = tested on: Mus musculus; assay: In vivo anticonvulsant activity determined as potency that blocked clonic seizures induced in DBA/2 mice by audiogenic stimuli; assay type: functional
[23] = target: T1, Metabotropic glutamate receptor 5; assay: Activity tested at cloned rat Metabotropic glutamate receptor 5 expressed in Chinese Hamster Ovary (CHO) cells; assay type: functional, cell-based
How it was run: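 Rat mGluR5a splice variant expressed in a CHO cell line. Compounds were tested for agonist and antagonist action at this receptor.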

[24] = tested on: Mus musculus; assay: In vivo anticonvulsant activity determined as icv dose that blocked 3,5-DHPG induced tonic seizures induced in DBA/2 mice after; assay type: functional; conditions: central
[25] = tested on: Mus musculus; assay: In vivo anticonvulsant activity determined as icv dose that blocked NMDA-induced tonic seizures induced in DBA/2 mice after ip administration; assay type: functional
How it was run: (§6)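 DBA/2 mice, n = 10 per group, were dosed with drug in DMSO buffered to pH 7.3–7.7, then given icv NMDA: 18.7 nmol/mouse for tonic extension or 1.9 nmol/mouse for clonic seizures. ED50 by Litchfield–Wilcoxon, 95% confidence limits.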

[26] = tested on: Mus musculus; assay: In vivo anticonvulsant activity determined as icv dose that blocked tonic seizures induced in DBA/2 mice by audiogenic stimuli; assay type: functional; conditions: central
How it was run: (§7)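 Male DBA/2 mice (6–12 g, 22–26 days old) received icv drug or vehicle (10 μL, 1 mm anterior to bregma, 1 mm lateral, 3 mm depth) under light ether anaesthesia. Drug was dissolved in DMSO, pH 7.3–7.7 with phosphate buffer. 45 min later, 110 dB bell for 60 s; wild running, clonus, tonic extension scored.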

[27] = tested on: Mus musculus; assay: In vivo anticonvulsant activity determined as icv dose that blocked tonic seizures induced by audiogenic stimuli in DBA/2 mice after pretreatment with D-serine; assay type: functional; conditions: central
[28] = tested on: Mus musculus; assay: In vivo anticonvulsant activity determined as icv dose that blocked NMDA-induced clonic seizures induced in DBA/2 mice; assay type: functional; conditions: central; how it was run: as §6
[29] = tested on: Mus musculus; assay: In vivo anticonvulsant activity determined as icv dose that blocked clonic seizures induced by audiogenic stimuli in DBA/2 mice after pretreatment with D-serine; assay type: functional; conditions: central
[30] = tested on: Mus musculus; assay: In vivo anticonvulsant activity determined as icv dose that blocked clonic seizures induced in DBA/2 mice by audiogenic stimuli; assay type: functional; conditions: central; how it was run: as §7
[31] = tested on: Mus musculus; assay: In vivo anticonvulsant activity determined as icv dose that blocked 3,5-DHPG induced clonic seizures induced in DBA/2 mice; assay type: functional; conditions: central
[32] = tested on: Mus musculus; assay: In vivo anticonvulsant activity determined as ip dose that blocked 3,5-DHPG induced tonic seizures induced in DBA/2 mice after; assay type: functional; how it was run: as §4
[33] = tested on: Mus musculus; assay: In vivo anticonvulsant activity determined as ip dose that blocked NMDA-induced tonic seizures induced in DBA/2 mice after ip administration; assay type: functional
[34] = tested on: Mus musculus; assay: In vivo anticonvulsant activity determined as ip dose that blocked 3,5-DHPG induced clonic seizures induced in DBA/2 mice; assay type: functional; how it was run: as §4
[35] = tested on: Mus musculus; assay: In vivo anticonvulsant activity determined as ip dose that blocked NMDA-induced clonic seizures induced in DBA/2 mice; assay type: functional
[36] = species on record: Rattus norvegicus; assay: Percent inhibition of the response induced by 5 uM of AMPA at a concentration of 1 mM in rat; assay type: functional
[37] = species on record: Rattus norvegicus; assay: Antagonist activity against responses induced by 10 uM NMDA tested in rat cortical slice model; assay type: functional
How it was run: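 Rat cortical slices; antagonism of responses induced by 10 μM NMDA, agonist applied for a further 90 s; IC50 derived.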

[38] = target: Metabotropic glutamate receptor 2 (Rattus norvegicus) (UniProt P31421); assay: Activity tested at cloned rat mGluR2 receptor expressed in Chinese Hamster Ovary (CHO) cells at 1 mM concentration; assay type: functional, cell-based
How it was run: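 Cloned rat mGluR2 in CHO cells; test compound at 1 mM, also checked for inhibition of the response to 30 μM Glu.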

[39] = target: T2, Glutamate receptor ionotropic, AMPA; assay: In vitro binding affinity for rat cortical membrane Ionotropic glutamate receptor AMPA determined using [3H]AMPA as radioligand

T3 sequence (P31423 whole entry): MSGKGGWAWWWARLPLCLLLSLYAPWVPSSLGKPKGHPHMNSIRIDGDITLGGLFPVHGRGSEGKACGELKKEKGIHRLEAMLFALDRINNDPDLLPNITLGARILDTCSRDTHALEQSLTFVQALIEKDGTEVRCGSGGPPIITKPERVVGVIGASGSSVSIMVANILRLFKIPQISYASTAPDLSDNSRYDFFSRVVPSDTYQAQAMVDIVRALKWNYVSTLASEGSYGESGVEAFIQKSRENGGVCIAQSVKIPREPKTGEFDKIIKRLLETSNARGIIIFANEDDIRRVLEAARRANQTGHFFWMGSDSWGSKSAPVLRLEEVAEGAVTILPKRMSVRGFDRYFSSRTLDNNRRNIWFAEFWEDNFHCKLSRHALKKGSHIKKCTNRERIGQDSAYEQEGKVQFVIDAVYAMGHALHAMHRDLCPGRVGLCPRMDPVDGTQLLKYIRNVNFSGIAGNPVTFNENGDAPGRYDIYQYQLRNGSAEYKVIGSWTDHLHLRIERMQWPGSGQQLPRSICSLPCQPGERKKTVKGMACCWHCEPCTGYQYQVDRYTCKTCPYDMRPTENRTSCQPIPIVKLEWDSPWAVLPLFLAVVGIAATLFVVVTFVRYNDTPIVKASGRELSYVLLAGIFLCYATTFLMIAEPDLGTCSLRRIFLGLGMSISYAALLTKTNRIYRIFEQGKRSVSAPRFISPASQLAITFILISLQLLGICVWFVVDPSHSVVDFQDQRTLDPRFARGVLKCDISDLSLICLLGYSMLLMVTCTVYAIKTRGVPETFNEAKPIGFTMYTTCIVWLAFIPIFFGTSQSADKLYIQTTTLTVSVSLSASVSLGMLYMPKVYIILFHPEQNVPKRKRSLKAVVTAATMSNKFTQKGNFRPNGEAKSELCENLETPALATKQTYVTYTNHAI
T1 sequence (P31424 whole entry): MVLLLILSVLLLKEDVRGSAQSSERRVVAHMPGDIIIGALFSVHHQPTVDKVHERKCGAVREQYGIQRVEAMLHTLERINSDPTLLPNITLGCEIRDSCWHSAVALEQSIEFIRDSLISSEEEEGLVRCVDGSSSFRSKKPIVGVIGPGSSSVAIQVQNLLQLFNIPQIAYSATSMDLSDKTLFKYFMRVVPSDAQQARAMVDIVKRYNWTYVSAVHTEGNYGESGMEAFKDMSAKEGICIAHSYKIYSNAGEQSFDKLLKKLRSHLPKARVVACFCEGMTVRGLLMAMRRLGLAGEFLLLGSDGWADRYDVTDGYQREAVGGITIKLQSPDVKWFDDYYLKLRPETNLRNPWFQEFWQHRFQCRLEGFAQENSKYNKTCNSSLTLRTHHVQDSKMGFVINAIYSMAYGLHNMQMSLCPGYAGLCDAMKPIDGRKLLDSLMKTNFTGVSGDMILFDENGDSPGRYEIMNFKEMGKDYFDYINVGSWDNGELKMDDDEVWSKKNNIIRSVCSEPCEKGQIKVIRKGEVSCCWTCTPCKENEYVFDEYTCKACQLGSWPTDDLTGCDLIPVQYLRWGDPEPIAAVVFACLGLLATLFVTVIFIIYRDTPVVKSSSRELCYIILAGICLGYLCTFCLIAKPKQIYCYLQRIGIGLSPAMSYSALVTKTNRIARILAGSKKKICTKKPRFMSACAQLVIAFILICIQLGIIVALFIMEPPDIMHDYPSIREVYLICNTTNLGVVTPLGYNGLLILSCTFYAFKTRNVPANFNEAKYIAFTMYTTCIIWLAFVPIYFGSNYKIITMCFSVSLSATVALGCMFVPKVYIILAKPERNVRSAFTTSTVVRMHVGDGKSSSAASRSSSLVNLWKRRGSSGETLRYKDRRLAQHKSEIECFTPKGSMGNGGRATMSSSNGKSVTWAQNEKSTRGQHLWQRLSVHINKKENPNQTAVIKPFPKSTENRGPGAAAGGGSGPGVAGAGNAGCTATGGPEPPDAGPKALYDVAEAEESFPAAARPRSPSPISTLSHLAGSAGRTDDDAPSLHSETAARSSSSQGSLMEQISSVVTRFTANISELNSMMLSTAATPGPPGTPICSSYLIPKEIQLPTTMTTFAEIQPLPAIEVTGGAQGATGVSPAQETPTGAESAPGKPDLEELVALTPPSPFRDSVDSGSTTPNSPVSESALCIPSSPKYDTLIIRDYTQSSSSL
Sequence of Metabotropic glutamate receptor 2 (P31421 whole entry): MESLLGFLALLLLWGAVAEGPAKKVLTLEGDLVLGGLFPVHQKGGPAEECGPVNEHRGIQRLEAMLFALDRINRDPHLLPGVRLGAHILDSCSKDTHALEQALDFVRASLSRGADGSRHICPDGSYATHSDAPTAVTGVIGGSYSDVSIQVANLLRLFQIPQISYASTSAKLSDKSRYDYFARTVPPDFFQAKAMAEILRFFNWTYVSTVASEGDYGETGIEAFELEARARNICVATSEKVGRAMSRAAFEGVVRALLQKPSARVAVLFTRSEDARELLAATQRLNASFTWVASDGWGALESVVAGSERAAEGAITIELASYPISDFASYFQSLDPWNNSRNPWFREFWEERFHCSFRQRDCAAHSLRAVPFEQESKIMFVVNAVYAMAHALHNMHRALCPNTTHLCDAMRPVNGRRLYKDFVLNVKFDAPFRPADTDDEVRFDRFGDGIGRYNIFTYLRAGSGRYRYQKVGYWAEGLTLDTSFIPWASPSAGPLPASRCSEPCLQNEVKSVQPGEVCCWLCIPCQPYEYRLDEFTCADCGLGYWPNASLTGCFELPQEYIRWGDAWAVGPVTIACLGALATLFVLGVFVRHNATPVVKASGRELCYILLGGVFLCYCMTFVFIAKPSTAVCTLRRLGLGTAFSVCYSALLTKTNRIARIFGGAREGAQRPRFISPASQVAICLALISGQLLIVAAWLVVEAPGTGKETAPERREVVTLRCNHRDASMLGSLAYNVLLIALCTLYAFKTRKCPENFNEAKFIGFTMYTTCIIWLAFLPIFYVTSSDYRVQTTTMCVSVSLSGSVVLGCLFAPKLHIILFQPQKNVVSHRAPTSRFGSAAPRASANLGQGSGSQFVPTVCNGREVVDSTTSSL
Sequence of Metabotropic glutamate receptor 1 (P23385 whole entry): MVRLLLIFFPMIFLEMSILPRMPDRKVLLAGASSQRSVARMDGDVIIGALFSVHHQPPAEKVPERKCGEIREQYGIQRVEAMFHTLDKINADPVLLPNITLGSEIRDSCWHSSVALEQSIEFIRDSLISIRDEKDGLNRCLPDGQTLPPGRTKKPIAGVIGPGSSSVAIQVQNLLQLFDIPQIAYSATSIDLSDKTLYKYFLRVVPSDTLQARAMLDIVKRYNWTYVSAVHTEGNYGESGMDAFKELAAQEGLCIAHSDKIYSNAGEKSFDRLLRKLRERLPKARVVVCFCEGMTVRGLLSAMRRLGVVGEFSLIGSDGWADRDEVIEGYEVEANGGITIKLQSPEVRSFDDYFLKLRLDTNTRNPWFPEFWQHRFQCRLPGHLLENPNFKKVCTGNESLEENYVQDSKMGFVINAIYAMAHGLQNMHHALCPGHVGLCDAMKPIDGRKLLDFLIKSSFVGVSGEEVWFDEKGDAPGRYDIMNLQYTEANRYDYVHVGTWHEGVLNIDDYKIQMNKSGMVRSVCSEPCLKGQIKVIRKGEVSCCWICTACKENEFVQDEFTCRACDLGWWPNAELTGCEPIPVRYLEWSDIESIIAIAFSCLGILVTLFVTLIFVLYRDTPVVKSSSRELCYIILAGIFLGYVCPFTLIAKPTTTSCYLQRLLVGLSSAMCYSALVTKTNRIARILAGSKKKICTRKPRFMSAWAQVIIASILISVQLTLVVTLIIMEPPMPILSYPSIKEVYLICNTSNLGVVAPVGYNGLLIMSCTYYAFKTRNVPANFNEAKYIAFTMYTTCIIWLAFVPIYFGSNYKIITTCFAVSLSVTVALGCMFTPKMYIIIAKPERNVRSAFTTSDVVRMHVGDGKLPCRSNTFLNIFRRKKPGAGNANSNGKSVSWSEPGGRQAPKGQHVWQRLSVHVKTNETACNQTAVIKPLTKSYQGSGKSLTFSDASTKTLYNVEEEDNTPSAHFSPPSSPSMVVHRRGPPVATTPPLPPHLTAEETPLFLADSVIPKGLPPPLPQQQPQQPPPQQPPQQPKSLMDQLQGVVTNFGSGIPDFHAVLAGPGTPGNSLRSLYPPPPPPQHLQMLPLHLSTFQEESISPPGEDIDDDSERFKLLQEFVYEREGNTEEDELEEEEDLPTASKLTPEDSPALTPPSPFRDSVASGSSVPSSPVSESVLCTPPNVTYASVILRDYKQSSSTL
Sequence of Metabotropic glutamate receptor 2 (Rattus norvegicus) (P31421 19-872 limits assumed): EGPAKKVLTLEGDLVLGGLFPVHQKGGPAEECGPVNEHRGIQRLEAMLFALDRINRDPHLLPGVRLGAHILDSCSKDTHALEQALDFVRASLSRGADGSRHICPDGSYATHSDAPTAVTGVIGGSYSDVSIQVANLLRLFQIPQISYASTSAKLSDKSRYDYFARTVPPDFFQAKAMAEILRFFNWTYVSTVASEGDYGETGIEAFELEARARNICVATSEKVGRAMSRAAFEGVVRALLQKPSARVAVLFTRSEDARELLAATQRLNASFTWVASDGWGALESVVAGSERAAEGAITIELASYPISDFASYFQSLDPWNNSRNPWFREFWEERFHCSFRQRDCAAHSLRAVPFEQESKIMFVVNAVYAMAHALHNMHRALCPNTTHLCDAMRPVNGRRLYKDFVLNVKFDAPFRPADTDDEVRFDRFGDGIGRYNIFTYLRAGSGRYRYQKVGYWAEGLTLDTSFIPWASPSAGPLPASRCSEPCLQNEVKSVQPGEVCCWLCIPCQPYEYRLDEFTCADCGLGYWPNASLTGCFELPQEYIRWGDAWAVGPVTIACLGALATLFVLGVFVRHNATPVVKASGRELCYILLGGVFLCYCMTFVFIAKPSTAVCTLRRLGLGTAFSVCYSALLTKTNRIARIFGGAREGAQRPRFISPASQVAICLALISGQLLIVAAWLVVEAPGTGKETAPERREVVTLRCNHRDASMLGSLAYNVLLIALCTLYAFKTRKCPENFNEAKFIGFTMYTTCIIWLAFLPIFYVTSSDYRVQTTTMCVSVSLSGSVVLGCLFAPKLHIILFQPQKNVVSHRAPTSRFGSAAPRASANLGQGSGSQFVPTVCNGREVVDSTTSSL

- Ki [2]: 440 µM
- EC50 [3]: 16 µM
- IC50 [5]: > 100 µM
- IC50 [6]: > 1000 µM
- Ki [7]: > 1000 µM
- IC50 [8]: > 100 µM
- Ki [10]: 27 µM
- EC50 [11]: > 1000 µM
- EC50 [13]: > 1000 µM
- IC50 [14]: > 100 µM
Structure (SMILES): N[C@]1(C(=O)O)C[C@@H]2ON=C(C(=O)O)[C@@H]2C1 (racemic)
- ED50 [1]: 42 µmol/kg
- ED50 [4]: 25 µmol/kg
- ED50 [9]: 84 µmol/kg
- ED50 [12]: 91 µmol/kg
- ED50 [15]: 24 µmol/kg
- ED50 [16]: 41 µmol/kg

Structure (SMILES): CCCC(CCC)C(=O)O [VALPROIC ACID]
- ED50 [17]: 275 µmol/kg
- ED50 [18]: 498 µmol/kg
- ED50 [19]: 187 µmol/kg
- ED50 [20]: 878 µmol/kg
- ED50 [21]: 205 µmol/kg
- ED50 [22]: 258 µmol/kg

Structure (SMILES): O=C1NC(=O)C(c2ccccc2)(c2ccccc2)N1 [PHENYTOIN]
- ED50 [17]: 11 µmol/kg
- ED50 [18]: 2.2 µmol/kg
- ED50 [19]: 7.3 µmol/kg
- ED50 [20]: 31 µmol/kg
- ED50 [21]: 8.7 µmol/kg
- ED50 [22]: 9.1 µmol/kg

Structure (SMILES): N[C@H](CCCP(=O)(O)O)C(=O)O
- IC50 [14]: 0.88 µM

Structure (SMILES): N[C@@]1(C(=O)O)CC[C@@H](C(=O)O)C1 (racemic)
- EC50 [3]: 2 µM
- EC50 [13]: 800 µM
- EC50 [23]: 23 µM

Structure (SMILES): N[C@@H](CCCP(=O)(O)O)C(=O)O
- IC50 [14]: 29 µM

Structure (SMILES): O=C(O)c1cc(O)c2c(Cl)cc(Cl)cc2n1
- ED50 [24]: 11 µmol/kg
- ED50 [25]: 22 µmol/kg
- ED50 [26]: 2.2 µmol/kg
- ED50 [27]: 8.5 µmol/kg
- ED50 [28]: 26 µmol/kg
- ED50 [29]: 12 µmol/kg
- ED50 [30]: 2.4 µmol/kg
- ED50 [31]: 14 µmol/kg

Structure (SMILES): NC(=O)OCC(COC(N)=O)c1ccccc1 [FELBAMATE]
- ED50 [17]: 674 µmol/kg
- ED50 [18]: 51 µmol/kg
- ED50 [19]: 97 µmol/kg
- ED50 [20]: 122 µmol/kg
- ED50 [21]: 328 µmol/kg
- ED50 [22]: 204 µmol/kg

Structure (SMILES): CC(C)OC(=O)Nc1cccc(Cl)c1 [CHLORPROPHAM]
- ED50 [24]: 6.9 µmol/kg
- ED50 [25]: 22 µmol/kg
- ED50 [26]: 2.6 µmol/kg
- ED50 [27]: 2.8 µmol/kg
- ED50 [28]: 41 µmol/kg
- ED50 [29]: 5.2 µmol/kg
- ED50 [30]: 5.6 µmol/kg
- ED50 [31]: 8.7 µmol/kg

- IC50 [14]: 0.04 µM
Structure (SMILES): O=C(O)[C@H]1CN(C/C=C/P(=O)(O)O)CCN1 [MIDAFOTEL]
- ED50 [32]: 6.8 µmol/kg
- ED50 [1]: 1.8 µmol/kg
- ED50 [33]: 11 µmol/kg
- ED50 [4]: 0.79 µmol/kg
- ED50 [15]: 1.2 µmol/kg
- ED50 [16]: 2.5 µmol/kg
- ED50 [34]: 8.6 µmol/kg
- ED50 [35]: 17 µmol/kg

- Ki [2]: 640 µM
- IC50 [37]: 14 µM
- Ki [7]: > 1000 µM
- IC50 [8]: > 100 µM
- Ki [10]: 94 µM
- EC50 [11]: > 1000 µM
- Activation [38]: 36%
- IC50 [39]: > 100 µM
- EC50 [13]: > 1000 µM
- IC50 [14]: 0.49 µM
Structure (SMILES): N[C@@]1(C(=O)O)C[C@@H]2ON=C(C(=O)O)[C@@H]2C1 (racemic)
- ED50 [32]: 45 µmol/kg
- ED50 [1]: 28 µmol/kg
- Inhibition [36]: 32%
- ED50 [33]: 39 µmol/kg
- ED50 [4]: 22 µmol/kg
- ED50 [15]: 27 µmol/kg
- ED50 [16]: 33 µmol/kg
- ED50 [34]: 70 µmol/kg
- ED50 [35]: 54 µmol/kg
